Measurements as given in ChEMBL document CHEMBL5357072, “Structural Modification of Noscapine via Photoredox/Nickel Dual Catalysis for the Discovery of S-Phase Arresting Agents” (ACS Med Chem Lett, 2024).

Key:
MOLM-13 [1] = experiment: Antiproliferative activity against human MOLM-13 cells assessed as inhibition of cell growth incubated for 48 hrs by CCK8 assay; assay type: functional, cell-based; conditions: MOLM-13, 48 h
Outline: (§1)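 CCK-8 growth-inhibition assay in the malignant haematological lines MOLM-13, NB4 and Jeko-1 and in normal PBMC. Cells were treated across a range of doses and IC50 taken as the half-maximal growth-inhibitory concentration. Data are mean ± SD of triplicate samples, and experiments were repeated at least three times.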

NB-4 [2] = experiment: Antiproliferative activity against human NB4 cells assessed as inhibition of cell growth incubated for 48 hrs by CCK8 assay; assay type: functional, cell-based; conditions: NB-4, 48 h; outline: as §1
JeKo-1 [3] = experiment: Antiproliferative activity against human JeKo-1 cells assessed as inhibition of cell growth incubated for 48 hrs by CCK8 assay; assay type: functional, cell-based; conditions: JeKo-1, 48 h; outline: as §1
NB-4 [4] = experiment: Antiproliferative activity against human NB4 cells assessed as cell growth inhibition at 10 uM incubated for 48 hrs by CCK8 assay relative to control; assay type: functional; conditions: read-out: GI
Outline: (§2)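 Single-concentration screen of six cancer cell lines. Cells were exposed to 10 μM compound and growth was measured by CCK-8 assay. Results are reported as inhibition rate at 10 μM.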

MOLM-13 [5] = experiment: Antiproliferative activity against human MOLM-13 cells assessed as cell growth inhibition at 10 uM incubated for 48 hrs by CCK8 assay relative to control; assay type: functional; conditions: read-out: GI; outline: as §2
JeKo-1 [6] = experiment: Antiproliferative activity against human JeKo-1 cells assessed as cell growth inhibition at 10 uM incubated for 48 hrs by CCK8 assay relative to control; assay type: functional; conditions: read-out: GI; outline: as §2
A549 = experiment: Antiproliferative activity against human A549 cells assessed as cell growth inhibition at 10 uM incubated for 48 hrs by CCK8 assay relative to control; assay type: functional; conditions: read-out: GI; outline: as §2
HeLa = experiment: Antiproliferative activity against human HeLa cells assessed as cell growth inhibition at 10 uM incubated for 48 hrs by CCK8 assay relative to control; assay type: functional; conditions: read-out: GI; outline: as §2
U-251 = experiment: Antiproliferative activity against human U-251 cells assessed as cell growth inhibition at 10 uM incubated for 48 hrs by CCK8 assay relative to control; assay type: functional; conditions: read-out: GI; outline: as §2
MOLM-13 [7] = experiment: Cell cycle arrest in human MOLM-13 cells assessed as accumulation of G0/G1 phase cells at 10 uM incubated for 24 hrs by RNase A/PI staining based flow cytometry analysis (reference value: 38.14%); assay type: functional
MOLM-13 [8] = experiment: Cell cycle arrest in human MOLM-13 cells assessed as accumulation of G2/M phase cells at 10 uM incubated for 24 hrs by RNase A/PI staining based flow cytometry analysis (reference value: 11.74%); assay type: functional
MOLM-13 [9] = experiment: Cell cycle arrest in human MOLM-13 cells assessed as accumulation of S phase cells at 10 uM incubated for 24 hrs by RNase A/PI staining based flow cytometry analysis (reference value: 50.12%); assay type: functional
MOLM-13 [10] = experiment: Induction of apoptosis in human MOLM-13 cells assessed as viable cells at 10 uM incubated for 48 hrs by Annexin V-FITC/PI staining based flow cytometric analysis (reference value: 92.24%); assay type: functional; conditions: read-out: Activity
MOLM-13 [11] = experiment: Induction of apoptosis in human MOLM-13 cells assessed as early apoptotic cells at 10 uM incubated for 48 hrs by Annexin V-FITC/PI staining based flow cytometric analysis (reference value: 4.10%); assay type: functional
MOLM-13 [12] = experiment: Induction of apoptosis in human MOLM-13 cells assessed as late apoptotic cells at 10 uM incubated for 48 hrs by Annexin V-FITC/PI staining based flow cytometric analysis (reference value: 3.17%); assay type: functional
MOLM-13 [13] = experiment: Induction of apoptosis in human MOLM-13 cells assessed as necrotic cells at 10 uM incubated for 48 hrs by Annexin V-FITC/PI staining based flow cytometric analysis (reference value: 0.48%); assay type: functional

Row | SMILES | IC50 (MOLM-13 [1]) | IC50 (NB-4 [2]) | IC50 (JeKo-1 [3]) | inhibition of growth at 10 µM (NB-4 [4]) | inhibition of growth at 10 µM (MOLM-13 [5]) | inhibition of growth at 10 µM (JeKo-1 [6]) | inhibition of growth at 10 µM (A549) | inhibition of growth at 10 µM (HeLa) | inhibition of growth at 10 µM (U-251) | Activity (MOLM-13 [7]) | Activity (MOLM-13 [8]) | Activity (MOLM-13 [9]) | viability at 10 µM (MOLM-13 [10]) | Activity (MOLM-13 [11]) | Activity (MOLM-13 [12]) | Activity (MOLM-13 [13])
1 | COc1ccc2c(c1OC)C(=O)O[C@@H]2[C@H]1c2c(c(CC3CN(C(=O)OCc4ccccc4)C3)c3c(c2OC)OCO3)CCN1C | 4.37 µM | 10.7 µM | 5.11 µM | – | – | – | – | – | – | – | – | – | – | – | – | –
2 | CCNC(=O)N1CCc2c(CC3CN(C(=O)OCc4ccccc4)C3)c3c(c(OC)c2[C@@H]1[C@H]1OC(=O)c2c1ccc(OC)c2OC)OCO3 | 6.47 µM | 10.4 µM | 6.97 µM | – | – | – | – | – | – | – | – | – | – | – | – | –
3 | COc1ccc2c(c1OC)C(=O)O[C@@H]2[C@H]1c2c(c(Br)c3c(c2OC)OCO3)CCN1C | 15.3 µM | 16.3 µM | 11.5 µM | 38.3% | 41.9% | 48.9% | 15.9% | 28.1% | < 5% | 32.96% | 36.44% | 30.6% | 78.1% | 10.63% | 10.56% | 0.69%
4 | COc1ccc2c(c1OC)C(=O)O[C@@H]2[C@H]1c2c(c(C3CCCCCC3)c3c(c2OC)OCO3)CCN1C(=O)OC(C)(C)C | – | – | – | < 5% | 39.4% | 10.3% | < 5% | < 5% | 20.5% | – | – | – | – | – | – | –
5 | COc1ccc2c(c1OC)C(=O)O[C@@H]2[C@H]1c2c(c(CC3CCCCC3)c3c(c2OC)OCO3)CCN1C(=O)OC(C)(C)C | – | – | – | < 5% | 29.3% | < 5% | < 5% | < 5% | < 5% | – | – | – | – | – | – | –
6 | COc1ccc2c(c1OC)C(=O)O[C@@H]2[C@H]1c2c(c(CC3CC3)c3c(c2OC)OCO3)CCN1C(=O)OC(C)(C)C | – | – | – | 8.2% | 43.6% | < 5% | < 5% | < 5% | < 5% | – | – | – | – | – | – | –
7 | COc1ccc2c(c1OC)C(=O)O[C@@H]2[C@H]1c2c(c(C3CN(C(=O)OC(C)(C)C)C3)c3c(c2OC)OCO3)CCN1C(=O)OC(C)(C)C | – | – | – | 30.1% | 49.7% | 17.6% | < 5% | < 5% | < 5% | – | – | – | – | – | – | –
8 | COc1ccc2c(c1OC)C(=O)O[C@@H]2[C@H]1c2c(c(CC3CN(C)C3)c3c(c2OC)OCO3)CCN1C | > 20 µM | > 20 µM | > 20 µM | – | – | – | – | – | – | – | – | – | – | – | – | –
